ChEMBL document CHEMBL1137705, “Study of 5-nitroindazoles' anti-Trypanosoma cruzi mode of action: electrochemical behaviour and ESR spectroscopic studies” (Eur J Med Chem, 2009)
The source made the active and inactive calls. No cut-off for these calls is given here.

Assays:
Trypanosoma cruzi [1] = test: Growth inhibition of Trypanosoma cruzi CL-Brener clone epimastigotes […] at 25 uM measured on […] by Brener method; type: functional; settings: 120 h, read-out: GI
How it was run: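 Axenic epimastigote culture (CL Brener) ran at 28 °C in BHI-tryptose with 5% FBS. Start density was 1 × 10⁶ cells/mL, with drug added from a DMSO stock (final ≤0.4%). %GI = {1 − [(Ap − A0p)/(Ac − A0c)]} × 100, using A600 at day 5 and day 0, drug versus drug-free control. Means of three experiments.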

Trypanosoma cruzi [2] = test: Antitrypanosomal activity against Trypanosoma cruzi SN3 trypomastigotes infected in african green monkey Vero cells assessed as parasite viability at 16.4 uM after 24 hrs by MTT assay; type: functional
Trypanosoma cruzi [3] = test: Antitrypanosomal activity against Trypanosoma cruzi SN3 trypomastigotes infected in african green monkey Vero cells assessed as parasite viability at 12.5 uM after 24 hrs by MTT assay; type: functional
Trypanosoma cruzi [4] = test: Induction of nitro-anion radical production in epimastigotes form of Trypanosoma cruzi Tulahuen microsomes at 2 mM after 25 mins by ESR spectroscopy; type: functional; settings: Microsome
Trypanosoma cruzi [5] = test: Induction of nitro-anion radical production in epimastigotes form of Trypanosoma cruzi Tulahuen microsomes at 1 mM after 25 mins by ESR spectroscopy; type: functional; settings: Microsome
Trypanosoma cruzi [6] = test: Antitrypanosomal activity against Trypanosoma cruzi SN3 trypomastigotes infected in african green monkey Vero cells assessed as parasite viability at 22 uM after 24 hrs by MTT assay; type: functional
How it was run: (§1)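 Vero cells were infected with SN-3 metacyclic trypomastigotes, then reinfected at 1 × 10⁶ parasites per 25 cm². Harvested trypomastigotes (1 × 10⁷) were incubated in FBS-RPMI at 37 °C for 24 h with or without compound. MTT was added to an aliquot at 0.5 mg/mL final, 28 °C for 4 h. SDS–HCl solubilisation ran overnight. Read-out was A570, reference 690 nm; untreated parasites = 100% viability.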

Trypanosoma cruzi [7] = test: Antitrypanosomal activity against Trypanosoma cruzi CL-Brener clone epimastigotes […] measured on […] by Brener method; type: functional, organism-based; settings: 120 h
How it was run: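 CL Brener epimastigotes were grown axenically at 28 °C in BHI-tryptose with 5% FBS. Day-0 inoculum was 1 × 10⁶ cells/mL from a 10-day stationary culture. Drug came from a DMSO stock, with final DMSO ≤0.4%; control had 0.4% DMSO and no drug. A600 was read daily. IC50 was the concentration reducing the day-5 absorbance ratio versus control to 50%.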

Trypanosoma cruzi [8] = test: Antitrypanosomal activity against Trypanosoma cruzi SN3 trypomastigotes infected in african green monkey Vero cells assessed as parasite viability at 11 uM after 24 hrs by MTT assay; type: functional; how it was run: as §1
Trypanosoma cruzi [9] = test: Antitrypanosomal activity against Trypanosoma cruzi SN3 trypomastigotes infected in african green monkey Vero cells assessed as parasite viability at 6.6 uM after 24 hrs by MTT assay; type: functional

Question: What does the source list for `CN(C)CCOCCn1nc(OCc2ccccc2)c2cc([N+](=O)[O-])ccc21`?
Answer: inhibition of growth at 25 µM (Trypanosoma cruzi [1]): 80%; Activity (Trypanosoma cruzi [2]): 0.56%

Question: How did the inhibition of growth at 25 µM (Trypanosoma cruzi [1]) turn out when `O=c1c2cc([N+](=O)[O-])ccc2n2n1CCCCC2` was run?
Answer: 4%

Question: Which results are given for `CN(C)CCCCCn1nc(OCc2ccccc2)c2cc([N+](=O)[O-])ccc21`?
Answer: Activity (Trypanosoma cruzi [3]): 0.49%; inhibition of growth at 25 µM (Trypanosoma cruzi [1]): 100%

Question: With `O=[N+]([O-])c1ccc2c(c1)c(OCc1ccccc1)nn2CCOCC[N+]1([O-])CCCCC1` as the compound, how does the inhibition of growth at 25 µM (Trypanosoma cruzi [1]) read?
Answer: 0%

Question: Which inhibition of growth at 25 µM (Trypanosoma cruzi [1]) does the source give for `COc1nn(CCOCCN2CCCCC2)c2ccc([N+](=O)[O-])cc12` here?
Answer: 25%

Question: How did the Activity (Trypanosoma cruzi [4]) turn out when `CCCCNCCCCCn1nc(OC)c2cc([N+](=O)[O-])ccc21` was run?
Answer: Active

Question: What about the Activity (Trypanosoma cruzi [5]) of the same compound?
Answer: Active

Question: And the inhibition of growth at 25 µM (Trypanosoma cruzi [1])?
Answer: 58%

Question: And the Activity (Trypanosoma cruzi [6])?
Answer: 40.04%

Question: What about the IC50 (Trypanosoma cruzi [7]) of the same compound?
Answer: 22 µM

Question: `CCCCNCCCCCn1nc(OCc2ccccc2)c2cc([N+](=O)[O-])ccc21` was tested. Which inhibition of growth at 25 µM (Trypanosoma cruzi [1]) did it give?
Answer: 94%

Question: What about the Activity (Trypanosoma cruzi [8]) of the same compound?
Answer: -0.37%

Question: What about the IC50 (Trypanosoma cruzi [7]) of the same compound?
Answer: 11 µM

Question: Which inhibition of growth at 25 µM (Trypanosoma cruzi [1]) does the source give for `O=c1c2cc([N+](=O)[O-])ccc2n2n1CCOCC2` here?
Answer: 6%

Question: For `O=[N+]([O-])c1ccc2c(c1)c(OCc1ccccc1)nn2CCOCCN1CCSCC1`, which inhibition of growth at 25 µM (Trypanosoma cruzi [1]) is on record?
Answer: 20%

Question: With `O=[N+]([O-])c1ccc2c(c1)c(O)nn2CCOCCN1CCSCC1` as the compound, how does the inhibition of growth at 25 µM (Trypanosoma cruzi [1]) read?
Answer: 0%

Question: `C[N+](C)([O-])CCOCCn1nc(OCc2ccccc2)c2cc([N+](=O)[O-])ccc21` was tested. Which inhibition of growth at 25 µM (Trypanosoma cruzi [1]) did it give?
Answer: 6%

Question: How did the inhibition of growth at 25 µM (Trypanosoma cruzi [1]) turn out when `CN(C)CCCCCn1nc(OCc2ccccc2)c2ccccc21` was run?
Answer: 18%

Question: Which inhibition of growth at 25 µM (Trypanosoma cruzi [1]) does the source give for `O=[N+]([O-])c1ccc2c(c1)c(OCc1ccccc1)nn2CCOCCN1CCCCC1` here?
Answer: 24%

Question: For `CC1CS(=O)(=O)CCN1/N=C/c1ccc([N+](=O)[O-])o1` (configuration not stated) [NIFURTIMOX], which inhibition of growth at 25 µM (Trypanosoma cruzi [1]) is on record?
Answer: 100%

Question: And the IC50 (Trypanosoma cruzi [7])?
Answer: 3.4 µM

Question: Which results are given for `O=[N+]([O-])c1ccc2c(c1)c(OCc1ccccc1)nn2CCCCCN1CCCCC1`?
Answer: Activity (Trypanosoma cruzi [9]): 0.29%; inhibition of growth at 25 µM (Trypanosoma cruzi [1]): 100%

Question: With `O=[N+]([O-])c1ccc2c(c1)c(O)nn2CCOCCN1CCCCC1` as the compound, how does the inhibition of growth at 25 µM (Trypanosoma cruzi [1]) read?
Answer: 9%

Question: How did the inhibition of growth at 25 µM (Trypanosoma cruzi [1]) turn out when `CN(C)CCOCCn1nc(O)c2cc([N+](=O)[O-])ccc21` was run?
Answer: 3%
